# Results from paper PMC3332339 (European Journal of Clinical Pharmacology, 2012).
# Marks after values point to notes of the source that are not given here.
# Key:
# [1] = Dabigatran plasma pharmacokinetics; assay type: in vivo, human; settings: for AUC(0-inf) / Cmax: both, human, plasma
# Outline: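 Crossover in healthy adults: 220 mg oral prodrug alone, or 24 h after 3 daily s.c. LMWH 40 mg doses, with 5-day washout. Plasma taken to 48 h post-dose. Free drug: plasma buffered with 0.2 M ammonium formate pH 3.5 plus [13C6] internal standard. Total drug: alkaline cleavage with NaOH, 2 h at 37°C, then HCl. Validated HPLC-MS/MS, calibrated 1.00–400 ng/mL. Geometric mean ratios with 90% CI.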
# [2] = system: factor Xa inhibition and thrombin inhibition; assay: Prothrombinase-induced clotting time; assay type: in vivo, human; settings: for PiCT AUEC0–48, ratio of adjusted test/reference gMean (90% CI) / PiCT ERmax, ratio of adjusted test/reference gMean (90% CI): after enoxaparin vs alone
# Outline: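 Healthy-adult crossover: oral prodrug 220 mg alone, or 24 h after 3 daily s.c. LMWH 40 mg doses. Platelet-poor plasma incubated with phospholipid/Russell's viper venom activator, 3 min at 37°C; factor Xa added, recalcified with reagent containing 25 mM CaCl2, clotting time read. Daily 142 ng/mL quality-control standard run at start, middle and end. AUEC0–48 and ERmax versus baseline; geometric mean ratios with 90% CI.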
# Safety and tolerability = assay type: in vivo, human; settings: for Tolerability (global assessment): Phase I, healthy subjects
# Outline: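 Open-label single-center crossover in healthy men and women: oral prodrug 220 mg alone, or after 3 daily s.c. LMWH 40 mg doses. Assessed by adverse events, physical examination, blood pressure, pulse, 12-lead ECG, hematology, clinical chemistry, urinalysis, local tolerability and investigator global assessment. Follow-up on days 1–3, with end-of-study examination within 7 days.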
# [3] = pharmacologically equipotent glucuronide; cited from earlier work
# [4] = system: intrinsic pathway of the coagulation cascade; assay: Activated partial thromboplastin time; assay type: in vivo, human; settings: for aPTT AUEC0–48, gMean / aPTT ERmax, gMean / aPTT Ebase (baseline effect), gMean: n = 23
# Outline: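 Crossover in healthy adults (18–55 y) with 5-day washout: oral thrombin-inhibitor prodrug 220 mg alone, or 24 h after 3 daily s.c. LMWH 40 mg doses. Plasma sampled over 48 h. Equal volumes of plasma and kaolin–cephalin reagent, 3 min at 37°C with stirring, recalcified with 0.025 M CaCl2, then time to fibrin clot on a coagulometer. Geometric mean test/reference ratios with 90% CI.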
# [5] = system: thrombin (meizothrombin generated from prothrombin by ecarin); assay: Ecarin clotting time; assay type: in vivo, human
# human α-thrombin = assay: Diluted thrombin time; assay type: in vivo; settings: for dTT (HEMOCLOT) AUEC0–48, gMean / dTT (HEMOCLOT) ERmax, gMean / dTT (HEMOCLOT) Ebase (baseline effect), gMean: n = 23
# Outline: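 Healthy-adult crossover (oral prodrug 220 mg alone or after 3 days of s.c. LMWH 40 mg), plasma sampled over 48 h. Plasma diluted in 0.9% NaCl, mixed with normal pooled human plasma, 2 min at 37°C; clotting started with a fixed amount of purified human α-thrombin and time to clot recorded in seconds. Quantitative range 50–500 ng/mL. AUEC0–48 and ERmax; geometric mean ratios with 90% CI.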
# factor Xa/IIa = settings: cited from earlier work
# [6] = dabigatran etexilate 220 mg after enoxaparin vs alone, adjusted gMean ratio
# [7] = dabigatran etexilate dosed 24 h after enoxaparin
# [8] = dabigatran etexilate 220 mg after enoxaparin, n = 21
# [9] = dabigatran etexilate 220 mg alone, n = 23
# [10] = dabigatran etexilate 220 mg after enoxaparin
# [11] = dabigatran etexilate 220 mg alone
# [12] = dabigatran etexilate 220 mg after enoxaparin, n = 23
# [13] = enoxaparin pre-treatment before dabigatran etexilate 220 mg
compound,measurement,setting,value
[H]/N=C(/N)c1ccc(NCc2nc3cc(C(=O)N(CCC(=O)O)c4ccccn4)ccc3n2C)cc1 [dabigatran],Ratio of free to total dabigatran gMean AUC0-∞,[1]; after enoxaparin,0.765
same,AUC(0-inf),[1]; oral,592 ng·h/mL
same,Cmax,[1]; oral,78.4 ng/mL
same,AUC(0-inf),"[1]; po, 220 mg",700 ng·h/mL
same,Cmax,"[1]; po, 220 mg",90.7 ng/mL
same,Ratio of free to total dabigatran gMean AUC0-∞,[1]; dabigatran alone,0.760
same,"AUC0-∞, ratio test/reference",[1]; [6],85%
same,"Cmax, ratio test/reference",[1]; [6],86%
same,Increase of PiCT AUEC0–48 compared with dabigatran etexilate alone,[2]; [7],64%
same,Increase of PiCT ERmax compared with dabigatran etexilate alone,[2]; [7],~15%
same,Subjects with adverse events by actual treatment at onset,Safety and tolerability; treatment at onset: dabigatran (three subjects of 23),13.0%
same,Subjects with adverse events by actual treatment at onset,Safety and tolerability; treatment at onset: enoxaparin + dabigatran (three subjects of 23),13.0%
same,Glucuronide share of total dabigatran exposure in plasma,[3],approximately 20%
CCCCCCOC(=O)NC(=N)c1ccc(NCc2nc3cc(C(=O)N(CCC(=O)OCC)c4ccccn4)ccc3n2C)cc1 [Dabigatran etexilate],"PiCT AUEC0–48, ratio of adjusted test/reference gMean (90% CI)",[2],163.7 (114.3–234.3) %
same,"PiCT ERmax, ratio of adjusted test/reference gMean (90% CI)",[2],115.2 (101.8–130.4) %
same,"PiCT AUEC0–48, ratio of adjusted test/reference gMean (90% CI)",[2]; listed as dabigatran etexilate,163.7%
same,"PiCT ERmax, ratio of adjusted test/reference gMean (90% CI)",[2]; listed as dabigatran etexilate,115.2%
same,"PiCT AUEC0–48, gMean",[2]; [8],23.8^c h
same,"PiCT ERmax (maximum effect ratio to baseline), gMean",[2]; [8],2.92^c
same,"PiCT Ebase (baseline effect), gMean",[2]; [8],34.7^c s
same,"PiCT AUEC0–48, gMean",[2]; [9],14.6 h
same,"PiCT ERmax (maximum effect ratio to baseline), gMean",[2]; [9],2.53
same,"PiCT Ebase (baseline effect), gMean",[2]; [9],28.4 s
same,Increase of PiCT ERmax compared with dabigatran etexilate alone,[2]; [7],approximately 15%
same,PiCT time to peak,[2]; similar in both treatment regimens (alone and 24 h after enoxaparin),3 h
same,"aPTT AUEC0–48, ratio of adjusted test/reference gMean (90% CI)",[4]; after enoxaparin vs alone,114.2 (75.1–173.5) %
same,"aPTT ERmax, ratio of adjusted test/reference gMean (90% CI)",[4]; after enoxaparin vs alone,84.9 (70.3–102.5) %
same,"aPTT AUEC0–48, gMean",[4]; [10],6.56 h
same,"aPTT ERmax, gMean",[4]; [10],2.07
same,"aPTT Ebase (baseline effect), gMean",[4]; [10],39.3 s
same,"aPTT AUEC0–48, gMean",[4]; [11],5.65 h
same,"aPTT ERmax, gMean",[4]; [11],2.40
same,"aPTT Ebase (baseline effect), gMean",[4]; [11],39.1 s
same,"ECT AUEC0–48, ratio of adjusted test/reference gMean (90% CI)",[5]; after enoxaparin vs alone,99.2 (67.8–145.0) %
same,"ECT ERmax, ratio of adjusted test/reference gMean (90% CI)",[5]; after enoxaparin vs alone,91.0 (80.0–103.5) %
same,"ECT Ebase (baseline effect), gMean","[5]; dabigatran etexilate 220 mg after enoxaparin, n = 22",32.6^d s
same,"ECT AUEC0–48, gMean",[5]; [12],7.30 h
same,"ECT ERmax, gMean",[5]; [12],2.05
same,"ECT AUEC0–48, gMean",[5]; [9],7.28 h
same,"ECT ERmax, gMean",[5]; [9],2.25
same,"ECT Ebase (baseline effect), gMean",[5]; [9],33.1 s
same,"dTT (HEMOCLOT) AUEC0–48, ratio of adjusted test/reference gMean (90% CI)",human α-thrombin; after enoxaparin vs alone,88.4 (66.8–116.9) %
same,"dTT (HEMOCLOT) ERmax, ratio of adjusted test/reference gMean (90% CI)",human α-thrombin; after enoxaparin vs alone,95.0 (87.4–103.2) %
same,"dTT (HEMOCLOT) AUEC0–48, gMean",human α-thrombin; [10],3.61 h
same,"dTT (HEMOCLOT) ERmax, gMean",human α-thrombin; [10],1.55
same,"dTT (HEMOCLOT) Ebase (baseline effect), gMean",human α-thrombin; [10],31.0 s
same,"dTT (HEMOCLOT) AUEC0–48, gMean",human α-thrombin; [11],4.01 h
same,"dTT (HEMOCLOT) ERmax, gMean",human α-thrombin; [11],1.64
same,"dTT (HEMOCLOT) Ebase (baseline effect), gMean",human α-thrombin; [11],31.7 s
same,Tolerability (global assessment),Safety and tolerability,well tolerated
enoxaparin,Effect of enoxaparin on ECT,[5]; [13],not meaningfully affected
same,Effect of enoxaparin on dTT,human α-thrombin; [13],not meaningfully affected
same,Tolerability (global assessment),Safety and tolerability,well tolerated
same,Subjects with adverse events by actual treatment at onset,Safety and tolerability; treatment at onset: enoxaparin (four subjects of 23),17.4%
same,Mean anti-factor Xa/IIa ratio,factor Xa/IIa,14.0 ± 3.1
